KCNQ1 pot: potentiators or activators of KCNQ1 channel, primary screen, cell-based, thallium flux, high-throughput; Potassium voltage-gated channel subfamily KQT member 1 (Homo sapiens), P51787; CHO-K1 KCNQ1, thallium flux FluxOR fluorescence; hits give high values; B-score at 10 µM; hit rate 0.35% among 310,000;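 active means fluorescence ratio B-score, a plate-corrected score, at least three library SD, with initial intensity B-score within 5 SD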
Target sequence (P51787 whole entry, looked up): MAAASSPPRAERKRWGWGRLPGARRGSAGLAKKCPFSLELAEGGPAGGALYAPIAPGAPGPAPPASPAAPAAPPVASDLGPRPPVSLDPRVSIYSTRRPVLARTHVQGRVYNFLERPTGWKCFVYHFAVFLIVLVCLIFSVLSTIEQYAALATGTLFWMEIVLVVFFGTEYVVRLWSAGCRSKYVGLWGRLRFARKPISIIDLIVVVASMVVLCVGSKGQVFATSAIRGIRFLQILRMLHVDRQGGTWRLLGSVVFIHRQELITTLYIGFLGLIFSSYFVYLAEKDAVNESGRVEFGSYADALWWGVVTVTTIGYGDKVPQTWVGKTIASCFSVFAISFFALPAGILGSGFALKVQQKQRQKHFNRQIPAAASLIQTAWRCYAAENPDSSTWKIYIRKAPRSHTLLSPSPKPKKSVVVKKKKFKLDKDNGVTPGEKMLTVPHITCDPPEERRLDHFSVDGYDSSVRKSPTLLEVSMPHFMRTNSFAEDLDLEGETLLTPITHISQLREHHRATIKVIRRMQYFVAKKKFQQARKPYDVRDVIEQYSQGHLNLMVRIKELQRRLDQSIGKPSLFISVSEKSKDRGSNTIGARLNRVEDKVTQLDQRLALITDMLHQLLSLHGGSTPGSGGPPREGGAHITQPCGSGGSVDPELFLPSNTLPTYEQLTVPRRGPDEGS
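Doses: Single concentration per compound, DMSO matched to controls | Test system: KCNQ1-transfected CHO-K1 cells | Timing: 90 min dye loading and 20 min compound exposure, both at room temperature | Measured by: Kinetic FluxOR thallium fluorescence, 10-s 1-Hz baseline, 110-s post-stimulus read | Medium: Assay buffer with matched DMSO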
Kir21 block: inhibitors of mouse Kir2.1 inward-rectifier potassium channel. hit rate 0.85% among 310,000. B-score at 10 µM. HEK293-Kir2.1, FluxOR thallium flux fluorescence; hits give low values. Inward rectifier potassium channel 2 (Mus musculus), P35561;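 active means fluorescence ratio B-score at or below minus 3 SD of library scores, with starting-brightness B-score within 2 SD, cut at about -4.2 in these data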;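 further: channel flux triggered by added potassium and thallium sulfate stimulus; B-score of peak minus minimum fluorescence over baseline after thallium stimulus; more negative B-score means stronger Kir2.1 block with less thallium influx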
hERG protect: hERG rescue from dofetilide block, primary screen, cell-based, CHO-hERG, FluxOR thallium flux, dofetilide IC70; Voltage-gated inwardly rectifying potassium channel KCNH2 (Homo sapiens), Q12809; dofetilide IC70 present; activation (rescue from dofetilide block), less the hit threshold, % at 10 µM; hit rate 0.51% among 310,000;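 active means activation above the mean of controls blocked by dofetilide plus 5 SD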;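 further: thallium influx through hERG after potassium depolarization seen as dye fluorescence rise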
KCNK3 inh: human KCNK3 channel inhibitors, primary screen, CHO cells, FluxOR thallium flux, B-score; Potassium channel subfamily K member 3 (Homo sapiens), O14649; FluxOR fluorescence; hits give low values; B-score at 10 µM; hit rate 0.84% among 340,000; AID 602410, 2012;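 active means B-score under library mean minus 4 SD, starting fluorescence ratio at most library mean plus 5 SD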;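 further: more negative B-score means stronger inhibition of thallium flux through KCNK3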
KCNK9 inh-1: KCNK9 potassium channel inhibitors, primary screen, HEK293 cells, thallium flux | Potassium channel subfamily K member 9 (Homo sapiens), Q9NPC2 | FluxOR thallium flux fluorescence; hits give low values | B-score at 10 µM | hit rate 1.2% among 310,000 | AID 488922, 2010;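 active means ratio B-score over 3 SD below the library mean, with starting fluorescence within 5 SD of its mean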;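 further: negative B-score means less thallium flux so channel inhibition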
KCNQ1 block: inhibitors of human KCNQ1 channel, primary screen, cell-based, thallium flux, high-throughput. B-score at 10 µM. hit rate 1.3% among 310,000. Potassium voltage-gated channel subfamily KQT member 1 (Homo sapiens), P51787. CHO-K1 KCNQ1, FluxOR thallium flux fluorescence; hits give high values. AID 2642, 2010;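 active means compounds whose thallium flux B-score, printed positive for inhibition, exceeds three library SD while starting fluorescence stays within three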;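 further: channel opened by potassium depolarization with thallium stimulus after 20 min compound exposure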
hERG ctr: hERG channel inhibition, counter-screen for Kir2.1 inhibitor project, cell-based, thallium flux; hit rate 20% among 320; shares compounds with Kir21 block; hERG-expressing cells; AID 2236, 2010; inhibition, % at 10 µM;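 further: host cells are CHO cells stably expressing hERG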
KCNK9 inh-2: KCNK9 channel inhibition, selectivity assay for Kir2.1 inhibitor project, cell-based; shares compounds with Kir21 block; KCNK9-expressing cells, ion flux inhibition; inhibition, % at 10 µM; hit rate 5% among 320; AID 2329, 2010
Kir21 ephys inh: mouse Kir2.1 channel blockers, Kir2.1 inhibitor project, cell-based, secondary, automated electrophysiology; inhibition, % at 25 µM; shares compounds with Kir21 block; AID 463252, 2010; Kir2.1 cells, automated patch-clamp current inhibition; hit rate 71% among 320
Active calls of the source: *; i = inactive; . = no result given. Only some compounds are listed: those with a hit (about 3.7% of all), similar ones and a draw of the others. Unless noted, how the calls were made is not given here.

SMILES	KCNQ1 pot	Kir21 block	hERG protect	KCNK3 inh	KCNK9 inh-1	KCNQ1 block	hERG ctr	KCNK9 inh-2	Kir21 ephys inh
Cc1ccc(CN2CCC(c3cc(-c4cccs4)n[nH]3)CC2)cc1	i	-13.3*	-14.1	i	i	i	72.0%*	i	37.4%*
CC(C)O/C(=N\S(=O)(=O)c1ccc(Cl)cc1)c1ccccc1	i	-8.32*	-14.8	i	i	i	i	i	17.2%*
CC(C)CCn1c2ccccc2c2cc(CC(N)=O)ccc21	i	4.01	-5.7	i	i	i	i	i	i
CN(C)c1ccc(Nc2nc(N)c3ccccc3n2)cc1	i	-7.52*	-8.0	i	i	i	i	i	64.9%*
COc1ccc(CCNC(=O)C(C)SCc2ccccc2)cc1 (stereo unspecified)	i	-7.49*	-10.3	i	i	i	i	i	56.0%*
Cc1ccc(NS(=O)(=O)c2ccc3c(c2)NC(=O)CCS3)cc1C	i	-1.23	-10.6	i	i	i	.	.	.
CCN(CCNCC(O)COc1ccccc1C(C)C)c1cccc(C)c1 (stereo unspecified)	i	-6.37*	-21.4	i	i	i	61.0%*	i	i
Cc1cccc(NC(=O)CN2CCN(C(=O)c3cccc(-n4cnnn4)c3)CC2)c1C	.	.	.	i	.	.	.	.	.
Cc1cccc(N2CCN(C(=O)c3c(-c4ccccc4Cl)noc3C)CC2)c1C	i	2.26	-8.7	i	i	i	.	.	.
CCN(CC(=O)Nc1c(F)cccc1F)C(=O)c1cc(S(=O)(=O)N2CCOCC2)ccc1N1CCCC1	i	0.42	-10.9	i	i	i	.	.	.
O=C(O)/C=C/C(=O)N1CCN(c2cccc(Cl)c2)CC1	i	4.29	-17.9	i	i	i	i	i	i
CCNC(=S)/N=C(/Nc1ccccc1)Nc1nc(C)cc(C)n1	i	2.49	-7.7	i	i	i	i	i	i
COC(=O)c1cc([N+](=O)[O-])c(-n2cncn2)c([N+](=O)[O-])c1	i	-7.7*	-16.0	i	i	i	i	i	i
Cc1ccc(C(=O)NNC(=S)NC(=O)c2ccccc2)cc1	8*	2.62	23.0*	i	i	i	i	i	i
CC(C)(C)OC(=O)NCCc1nnc(SCc2ccc(Cl)cc2)o1	i	-16.2*	-17.6	i	i	i	i	i	73.8%*
CNCCCCOc1ccccc1Cc1ccccc1	i	-8.82*	-9.4	.	i	i	i	i	30.3%*
Nc1nc(-c2ccccc2)c(-c2ccccc2)o1	i	-0.9	-8.2	i	i	i	.	.	.
O=C(O)COc1ccccc1/C=N/NC(=O)CSc1nc2ccccc2n1Cc1ccccc1Cl	i	2.82	-1.7	i	i	i	i	i	i
Cc1cc(NC(=O)CSc2nc(CC(C)(C)C)nc3c2c(=O)n(C)c(=O)n3C)no1	i	3.65	-9.2	i	i	i	i	i	i
CCOc1ccc(C(C)=O)cc1CSc1nnnn1-c1ccc(O)cc1	i	-8.42*	-12.1	i	i	i	i	i	24.5%*
CSc1ccc(C=NNc2ccc(S(=O)(=O)Nc3ccccc3C(=O)O)cc2[N+](=O)[O-])cc1	.	.	.	i	.	.	.	.	.
CCOc1ncnc2c1oc1nc(CC(C)C)c3c(c12)CC(C)(C)OC3	i	0.18	-14.9	i	i	i	.	.	.
OC1CCCN(Cc2ccc3ccc4cccc5ccc2c3c45)C1 (stereo unspecified)	i	-5.79*	-3.9	i	i	i	48.0%*	i	i
CCOc1cc(/C=N/N=C(N)N)ccc1OCc1ccc(Cl)cc1	i	-16.3*	-27.6	i	i	9*	60.0%*	i	i
Cc1cc(OCCOCCNCc2ccccc2)ccc1C(C)C	i	-7.84*	-17.1	i	i	i	49.0%*	i	52.3%*
Cc1cc(=O)n2nc(N3CCC(C(=O)NCc4cccc(Br)c4)CC3)sc2n1	i	2.17	-9.6	i	i	i	.	.	.
Cc1c(N/C(=N/S(=O)(=O)c2ccc(Cl)cc2)c2ccccc2)c(=O)n(-c2ccccc2)n1C	i	-1.64	-6.8	.	i	i	.	.	.
COc1cc(CCC(=O)NCc2ccc(Cl)cc2)cc(OC)c1OC	i	-1.76	-4.1	i	i	i	.	.	.
CCCN1CCC(=O)N(CCSc2ccccc2)CC1	i	0.81	1.7	i	i	i	.	.	.
COc1nnc(-c2ccc(N3CCOCC3)c(NC(=O)C3CCCCC3)c2)c2ccccc12	i	0.24	-13.2	i	i	i	.	.	.

Screens from PubChem.
